ChEMBL document CHEMBL4028898, “Structure-Activity Relationships of 6- and 8-Gingerol Analogs as Anti-Biofilm Agents” (J Med Chem, 2017)
Activity calls are given as the source filed them. The calls are words filed in the database; no cut-off is given here.

Legend:
Pseudomonas aeruginosa [1] = experiment: Antagonist activity at Pseudomonas aeruginosa LasR expressed in Escherichia coli DH5alpha assessed as inhibition of protein interaction with OdDHL at 1 to 10 uM after 1.5 hrs by beta-galactosidase reporter gene assay
Summary of the method: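 E. coli DH5α reporter carrying pJN105L (LasR) and pSC11 (lasI::lacZ); overnight culture with 10 µg/mL gentamicin and 50 µg/mL ampicillin diluted 1:100 in LB, used at OD595 0.3. Incubated with compound, OdDHL and 0.4% arabinose at 37 °C for 1.5 hr. β-galactosidase read by luminescence; RLU ratio = luminescence/OD595 ×100.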

Pseudomonas aeruginosa [2] = experiment: Agonist activity at Pseudomonas aeruginosa LasR expressed in Escherichia coli DH5alpha at 10 uM after 1.5 hrs by beta-galactosidase reporter gene assay
Pseudomonas aeruginosa [3] = experiment: Inhibition of static biofilm formation of Pseudomonas aeruginosa PA14 at 10 uM after 24 hrs by crystal violet staining-based assay; assay type: functional
Summary of the method: (§1)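 PA14 overnight culture (OD595 1.0) diluted 1:20 in AB medium, pH 7.5, with compound (0–100 µM), in borosilicate bottles, static at 37 °C for 24 hr.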

Pseudomonas aeruginosa [4] = experiment: Inhibition of dynamic biofilm formation of Pseudomonas aeruginosa PA14 assessed as biofilm thickness up to 10 uM after 48 hrs by Ruby/ConA staining-based assay (reference value: 34.5 +/- 1.3 um); assay type: functional
Summary of the method: (§2)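 Glass slides seeded 24 h at 37 °C, static, with PA14 (OD595 1.0) in AB medium, then placed in a drip-flow reactor fed with AB medium plus compound (0–10 µM) at 0.3 mL/min, 37 °C, 48 hr. PBS-washed biofilm stained 15 min with FITC-ConA (carbohydrate) and SYPRO Ruby (protein); CLSM at 20×; volume (µm³/µm²) and average thickness quantified by Comstat2.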

Pseudomonas aeruginosa [5] = experiment: Inhibition of static biofilm formation of Pseudomonas aeruginosa PA14 assessed as level of biofilm formation at 10 uM after 24 hrs by crystal violet staining-based assay relative to control; assay type: functional; set-up: scale not given: the % may be the effect or the level left; summary of the method: as §1
Pseudomonas aeruginosa [6] = experiment: Growth inhibition of Pseudomonas aeruginosa PA14 at 100 uM after 24 hrs
Summary of the method: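 P. aeruginosa PA14 overnight culture (OD595 1.0), 5% dilution with compound (0–100 µM), grown in 96-well plates at 37 °C for 24 h; growth read as OD595.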

Pseudomonas aeruginosa [7] = experiment: Inhibition of dynamic biofilm formation of Pseudomonas aeruginosa PA14 at 10 uM after 48 hrs by Ruby/ConA staining-based confocal laser scanning microscopic method; assay type: functional; summary of the method: as §2
Pseudomonas aeruginosa [8] = experiment: Inhibition of dynamic biofilm formation of Pseudomonas aeruginosa PA14 assessed as biofilm volume up to 10 uM after 48 hrs by Ruby/ConA staining-based assay (reference value: 23.1 +/- 1.8 um'3/um'2); assay type: functional; summary of the method: as §2
Pseudomonas aeruginosa [9] = experiment: Inhibition of dynamic biofilm formation of Pseudomonas aeruginosa PA14 assessed as volume of proteins in biofilm up to 10 uM after 48 hrs by Ruby/ConA staining-based assay relative to control; assay type: functional; set-up: scale not given: the % may be the effect or the level left; summary of the method: as §2
Pseudomonas aeruginosa [10] = experiment: Inhibition of dynamic biofilm formation of Pseudomonas aeruginosa PA14 assessed as volume of carbohydrates in biofilm up to 10 uM after 48 hrs by Ruby/ConA staining-based assay relative to control; assay type: functional; set-up: scale not given: the % may be the effect or the level left; summary of the method: as §2
Pseudomonas aeruginosa [11] = experiment: Reversible binding affinity to Pseudomonas aeruginosa LasR expressed in Escherichia coli DH5alpha at 1 uM after 1.5 hrs in presence of OdDHL by beta-galactosidase reporter gene assay
Summary of the method: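 LasR reporter in E. coli DH5α (pJN105L + pSC11) with 0.4% arabinose, 37 °C, 1.5 hr. Compound at 1 µM tested against OdDHL at 0, 0.1, 1, 10 and 100 µM, compared with no-compound control. β-galactosidase luminescence divided by OD595.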

Pseudomonas aeruginosa [12] = experiment: Inhibition of static biofilm formation of Pseudomonas aeruginosa PA14 at 100 uM after 24 hrs by crystal violet staining-based assay; assay type: functional; summary of the method: as §1

SMILES	inhibition (Pseudomonas aeruginosa [1])	inhibition (Pseudomonas aeruginosa [3])	also measured
CCCCCCCC(O)CC(=O)CCc1cccc(OC)c1 (stereo not drawn)	Active	–	–
CCCCCCC(O)CC(=O)CCc1ccc(O)c(OC)c1 (stereo not drawn)	Active	–	Activity (Pseudomonas aeruginosa [2]): inactive
CCCCCC(O)CC(=O)CCc1ccc(F)cc1 (stereo not drawn)	Active	Active	–
CCCCCCC[C@@H](O)CC(=O)CCc1ccc(O)c(OC)c1	Active	–	Activity (Pseudomonas aeruginosa [4]): 13.9 um; Activity (Pseudomonas aeruginosa [5]): 72%; growth inhibition (GI) (Pseudomonas aeruginosa [6]): Non-Toxic; inhibition (Pseudomonas aeruginosa [7]): Active; Activity (Pseudomonas aeruginosa [8]): 9.7 um3/um2
CCCC(O)CC(=O)CCc1ccc(O)c(OC)c1 (stereo not drawn)	Active	–	Activity (Pseudomonas aeruginosa [2]): inactive
CCCCC(O)CC(=O)CCc1ccc(O)c(OC)c1 (stereo not drawn)	Active	–	Activity (Pseudomonas aeruginosa [2]): inactive
CCCCCCCC(O)CC(=O)CCc1ccc(O)cc1 (stereo not drawn)	Active	Active	–
CCCCCCCCCC(=O)CCc1ccc(O)c(OC)c1	Active	Active	–
CCCCCCC[C@H](O)CC(=O)CCc1ccc(O)c(OC)c1	Active	–	Activity (Pseudomonas aeruginosa [4]): 17 um; Activity (Pseudomonas aeruginosa [5]): 100%; inhibition (Pseudomonas aeruginosa [7]): Active; Activity (Pseudomonas aeruginosa [8]): 17 um3/um2
CCCCCCC[C@@H](O)CC(=O)/C=C/c1ccc(O)c(OC)c1	Active	Active	Activity (Pseudomonas aeruginosa [4]): 10.3 um; growth inhibition (GI) (Pseudomonas aeruginosa [6]): Non-Toxic; Activity (Pseudomonas aeruginosa [9]): 23 - 56%; Activity (Pseudomonas aeruginosa [10]): 47 - 74%; Activity (Pseudomonas aeruginosa [11]): Active; inhibition (Pseudomonas aeruginosa [7]): Active; Activity (Pseudomonas aeruginosa [8]): 7.4 um3/um2
CCCCCC(O)CC(=O)CCc1ccc(F)c(OC)c1 (stereo not drawn)	Active	Active	–
CCCCCCCC(O)CC(=O)CCc1ccc(F)cc1 (stereo not drawn)	Active	Active	–
CCCCCCCC(=O)CCc1ccc(O)c(OC)c1	Active	Active	–
CCCCCCCCCC(=O)/C=C/c1ccc(O)c(OC)c1	Active	Active	–
CCCCCCCC(O)CC(=O)CCc1ccc(O)c(OCC)c1 (stereo not drawn)	Active	–	–
CCCCCC(O)CC(=O)CCc1ccccc1 (stereo not drawn)	Active	–	–
CCCCCCCC(O)CC(=O)CCc1ccccc1 (stereo not drawn)	Active	–	–
CCCCCCCCC(O)CC(=O)CCc1ccc(O)c(OC)c1 (stereo not drawn)	Active	–	Activity (Pseudomonas aeruginosa [2]): inactive; inhibition (Pseudomonas aeruginosa [12]): Active; growth inhibition (GI) (Pseudomonas aeruginosa [6]): Toxic
CCCCCC(O)CC(=O)CCc1cccc(OC)c1 (stereo not drawn)	Active	–	–
CCCCCCCC(O)CC(=O)CCc1ccc(O)c(OC)c1 (stereo not drawn)	Active	–	Activity (Pseudomonas aeruginosa [2]): inactive
CCCCCC(O)CC(=O)CCc1ccc(O)c(OC)c1 (stereo not drawn)	Active	–	Activity (Pseudomonas aeruginosa [2]): inactive
CCCCCCCC(=O)/C=C/c1ccc(O)c(OC)c1	Active	Active	–
CCCCCC(O)CC(=O)/C=C/c1ccc(O)c(OC)c1 (stereo not drawn)	Active	–	–
CCCCCC(O)CC(=O)CCc1ccc(O)cc1 (stereo not drawn)	Active	Active	–
CCCCCCCC(O)CC(=O)CCc1ccc(F)c(OC)c1 (stereo not drawn)	Active	Active	–
CCCCCCCC(O)CC(=O)CCc1ccc(OC)c(OC)c1 (stereo not drawn)	Active	–	–
CCCCCCCC(O)CC(=O)/C=C/c1ccc(O)c(OC)c1 (stereo not drawn)	Active	–	–
CCCCC[C@H](O)CC(=O)CCc1ccc(O)c(OC)c1	Active	Active	–
CCCCCCCCCC(O)CC(=O)CCc1ccc(O)c(OC)c1 (stereo not drawn)	Active	–	Activity (Pseudomonas aeruginosa [2]): inactive; inhibition (Pseudomonas aeruginosa [12]): Active; growth inhibition (GI) (Pseudomonas aeruginosa [6]): Toxic
